Test results from ChEMBL document CHEMBL2434891, “Design, synthesis, and in vitro cancer cell growth inhibition evaluation and antimalarial testing of trioxanes installed in cyclic 2-enoate substructures” (Eur J Med Chem, 2013).

Tests used:
[1] = test system: PC-3; experiment: Cytotoxicity against human PC3 cells after 72 hrs by SRB assay; assay type: functional; settings: PC-3, 72 h
[2] = test system: MKN-74; experiment: Cytotoxicity against human MKN74 cells after 72 hrs by SRB assay; assay type: functional; settings: MKN-74, 72 h
[3] = test system: DU-145; experiment: Cytotoxicity against human DU145 cells after 72 hrs by SRB assay; assay type: functional; settings: DU-145, 72 h
[4] = test system: MKN-28; experiment: Cytotoxicity against human MKN28 cells after 72 hrs by SRB assay; assay type: functional; settings: MKN-28, 72 h
[5] = test system: MKN-45; experiment: Cytotoxicity against human MKN45 cells after 72 hrs by SRB assay; assay type: functional; settings: MKN-45, 72 h
[6] = Cytotoxicity against human MKN1 cells after 72 hrs by SRB assay; assay type: functional; settings: MKN-1, 72 h
[7] = test system: St-4; experiment: Cytotoxicity against human St-4 cells after 72 hrs by SRB assay; assay type: functional; settings: St-4, 72 h
[8] = Cytotoxicity against human RXF631L cells after 72 hrs by SRB assay; assay type: functional; settings: RXF 631, 72 h
[9] = test system: ACHN; experiment: Cytotoxicity against human ACHN cells after 72 hrs by SRB assay; assay type: functional
[10] = test system: SK-OV-3; experiment: Cytotoxicity against human SKOV3 cells after 72 hrs by SRB assay; assay type: functional; settings: SK-OV-3, 72 h
[11] = test system: LOX IMVI; experiment: Cytotoxicity against human LOXIMVI cells after 72 hrs by SRB assay; assay type: functional
[12] = test system: OVCAR-3; experiment: Cytotoxicity against human OVCAR3 cells after 72 hrs by SRB assay; assay type: functional; settings: OVCAR-3, 72 h
[13] = test system: DMS-114; experiment: Cytotoxicity against human DMS114 cells after 72 hrs by SRB assay; assay type: functional; settings: DMS-114, 72 h
[14] = test system: DMS-273; experiment: Cytotoxicity against human DMS273 cells after 72 hrs by SRB assay; assay type: functional; settings: DMS-273, 72 h
[15] = test system: NCI-H460; experiment: Cytotoxicity against human NCI-H460 cells after 72 hrs by SRB assay; assay type: functional; settings: NCI-H460, 72 h
[16] = test system: NCI-H522; experiment: Cytotoxicity against human NCI-H522 cells after 72 hrs by SRB assay; assay type: functional; settings: NCI-H522, 72 h
[17] = test system: NCI-H226; experiment: Cytotoxicity against human NCI-H226 cells after 72 hrs by SRB assay; assay type: functional; settings: NCI-H226, 72 h
[18] = test system: NCI-H23; experiment: Cytotoxicity against human NCI-H23 cells after 72 hrs by SRB assay; assay type: functional; settings: NCI-H23, 72 h
[19] = test system: HCT-116; experiment: Cytotoxicity against human HCT116 cells after 72 hrs by SRB assay; assay type: functional, cell-based; settings: HCT-116, 72 h
Method in brief: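 Adherent cells grown at 37 °C and 5% CO2. Seeded at 1×10^4/well 24 h before dosing, then 72 h at 10–0.01 µg/mL final. Fixed with cold 50% TCA, stained with 0.4% SRB, dye extracted in 10 mM Tris, read at 540 nm.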

[20] = test system: HCT-15; experiment: Cytotoxicity against human HCT15 cells after 72 hrs by SRB assay; assay type: functional; settings: HCT-15, 72 h
[21] = test system: SNB-78; experiment: Cytotoxicity against human SNB78 cells after 72 hrs by SRB assay; assay type: functional; settings: SNB-78, 72 h
[22] = test system: SNB-75; experiment: Cytotoxicity against human SNB75 cells after 72 hrs by SRB assay; assay type: functional; settings: SNB-75, 72 h
[23] = test system: SF-268; experiment: Cytotoxicity against human SF268 cells after 72 hrs by SRB assay; assay type: functional; settings: SF-268, 72 h
[24] = test system: U-251; experiment: Cytotoxicity against human U251 cells after 72 hrs by SRB assay; assay type: functional; settings: U-251, 72 h
[25] = test system: MDA-MB-231; experiment: Cytotoxicity against human MDA-MB-231 cells after 72 hrs by SRB assay; assay type: functional; settings: MDA-MB-231, 72 h
[26] = Cytotoxicity against human BSY1 cells after 72 hrs by SRB assay; assay type: functional; settings: BSY-1, 72 h
[27] = Cytotoxicity against human HBC5 cells after 72 hrs by SRB assay; assay type: functional; settings: HBC5, 72 h
[28] = Cytotoxicity against human HBC4 cells after 72 hrs by SRB assay; assay type: functional; settings: HBC4, 72 h
[29] = read-out: LC50 (the source's name)

COc1ccc(C2O[C@]34CC(c5cccc(OC)c5)OC(=O)C3=C[C@@]2(C)OO4)cc1 (some centres undefined)
TGI [1]: 27 µM | GI50 ([1]; read-out: GI50): 13 µM | CC50 [1, 29]: 56 µM | TGI [2]: 37 µM | GI50 ([2]; read-out: GI50): 14 µM | CC50 [2, 29]: 96 µM | TGI [3]: 31 µM | GI50 ([3]; read-out: GI50): 16 µM | CC50 [3, 29]: 57 µM | TGI [4]: 36 µM | GI50 ([4]; read-out: GI50): 11 µM | CC50 [4, 29]: 100 µM | TGI [5]: 30 µM | GI50 ([5]; read-out: GI50): 16 µM | CC50 [5, 29]: 57 µM | TGI [6]: 4.4 µM | GI50 ([6]; read-out: GI50): 2.1 µM | CC50 [6, 29]: 9.1 µM | TGI [7]: 45 µM | GI50 ([7]; read-out: GI50): 18 µM | CC50 [7, 29]: 100 µM | TGI [8]: 31 µM | GI50 ([8]; read-out: GI50): 17 µM | CC50 [8, 29]: 59 µM | TGI [9]: 29 µM | GI50 ([9]; read-out: GI50): 15 µM | CC50 [9, 29]: 56 µM | TGI [10]: 33 µM | GI50 ([10]; read-out: GI50): 1.9 µM | CC50 [10, 29]: 58 µM | TGI [11]: 9 µM | GI50 ([11]; read-out: GI50): 1 µM | CC50 [11, 29]: 7.5 µM | TGI [12]: 5.1 µM | GI50 ([12]; read-out: GI50): 2.4 µM | CC50 [12, 29]: 13 µM | TGI [13]: 20 µM | GI50 ([13]; read-out: GI50): 4.4 µM | CC50 [13, 29]: 95 µM | TGI [14]: 27 µM | GI50 ([14]; read-out: GI50): 10 µM | CC50 [14, 29]: 74 µM | TGI [15]: 41 µM | GI50 ([15]; read-out: GI50): 20 µM | CC50 [15, 29]: 82 µM | TGI [16]: 5 µM | GI50 ([16]; read-out: GI50): 2 µM | CC50 [16, 29]: 22 µM | TGI [17]: 40 µM | GI50 ([17]; read-out: GI50): 18 µM | CC50 [17, 29]: 92 µM | TGI [18]: 36 µM | GI50 ([18]; read-out: GI50): 17 µM | CC50 [18, 29]: 79 µM | TGI [19]: 13 µM | GI50 ([19]; read-out: GI50): 3.4 µM | CC50 [19, 29]: 70 µM | TGI [20]: 17 µM | GI50 ([20]; read-out: GI50): 3.7 µM | CC50 [20, 29]: 100 µM | TGI [21]: 34 µM | GI50 ([21]; read-out: GI50): 13 µM | CC50 [21, 29]: 90 µM | TGI [22]: 28 µM | GI50 ([22]; read-out: GI50): 12 µM | CC50 [22, 29]: 64 µM | TGI [23]: 36 µM | GI50 ([23]; read-out: GI50): 14 µM | CC50 [23, 29]: 92 µM | TGI [24]: 33 µM | GI50 ([24]; read-out: GI50): 16 µM | CC50 [24, 29]: 68 µM | TGI [25]: 18 µM | GI50 ([25]; read-out: GI50): 5.4 µM | CC50 [25, 29]: 51 µM | TGI [26]: 17 µM | GI50 ([26]; read-out: GI50): 5 µM | CC50 [26, 29]: 46 µM | TGI [27]: 4.1 µM | GI50 ([27]; read-out: GI50): 1.9 µM | CC50 [27, 29]: 8.8 µM | TGI [28]: 13 µM | GI50 ([28]; read-out: GI50): 3.7 µM | CC50 [28, 29]: 38 µM
